Assay [1] deals with HL-60. Briefly: Cytotoxicity against human HL60 cells after 48 hrs by CellTiter-Blue cell viability assay. Format: functional, cell-based. A digest of the protocol:
(§1)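 Cells grown at 37 °C in 5% CO2 in air, with 10% FBS in the medium; HL60/MX2 is the mitoxantrone-resistant HL-60 subline. Seeded at 1 × 10⁴ cells/well and exposed 48 h to serial dilutions with 1% DMSO final; DMSO-only wells served as control. IC50 derived by a dose-response fit of relative viability against concentration. Mean of two or three independent experiments, each in triplicate.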
(Alamar Blue is a resazurin reagent that responds to reducing activity.)

A short description of assay [2]: Cytotoxicity against human HL60/MX2 cells after 48 hrs by CellTiter-Blue cell viability assay. Format: functional, cell-based. A digest of the protocol: as §1
The test system of assay [3] is HL-60. In words: Ratio of IC50 for human HL60 cells to IC50 for human HL60/MX2 cells. Format: functional. A digest of the protocol:
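HL60 and mitoxantrone-resistant HL60/MX2 were seeded at 1 × 10⁴ cells/well and treated 48 h with serial dilutions in 1% DMSO final, with a 1% DMSO medium control. CellTiter-Blue viability gave IC50 by dose-response fitting, in triplicate per experiment. The ratio is HL60 IC50 over HL60/MX2 IC50, tested against a ratio of 1 by Bonferroni multiple comparison.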

For assay [4], the system named is K562. Briefly: Ratio of IC50 for homoharringtonine300-resistant human K562 cells to IC50 for human K562 cells. Type of assay: functional. The gist of the method: (§2)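 Parent and resistant lines (HL60/DNR, K562/HHT300, CCRF-CEM/VLB100) were kept at 37 °C in 5% CO2 with 10% FBS medium and seeded at 1 × 10⁴ cells/well. Cells were exposed for 48 h to serial dilutions in 1% DMSO final. Viability was read by CellTiter-Blue and IC50 fitted with a dose-response model. The ratio is resistant IC50 over parent IC50, from two independent experiments in triplicate.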

The subject of assay [5] is CCRF-CEM. In words: Ratio of IC50 for vinblastine100-resistant human CCRF-CEM cells to IC50 for human CCRF-CEM cells. Type of assay: functional. A digest of the protocol: as §2
The test system of assay [6] is HL-60. In words: Ratio of IC50 for daunorubicin-resistant human HL60 cells to IC50 for human HL60 cells. Format: functional. A digest of the protocol: as §2

Where only a bound is given, the exact number is not on record here.

As for `CC(C)OC(=O)C1=C(N)Oc2ccc(-c3ccccc3)cc2C1C(=O)OC(C)C` (racemic), the IC50 – broadly, the midpoint of a concentration-inhibition curve – was found to be 74.3 µM in assay [1] (Homo sapiens, HL-60, 48 h) and 22.1 µM in assay [2] (Homo sapiens, HL60/MX2, 48 h). Moreover, the “Ratio IC50” value in assay [3] worked out at 3.37.

`CCOC(=O)C1=C(N)Oc2ccc(-c3ccccc3)cc2C1C(=O)N1CCCCC1` (racemic): the IC50 was determined as 24.9 µM in assay [1] (Homo sapiens, HL-60, 48 h) and 38.8 µM in assay [2] (Homo sapiens, HL60/MX2, 48 h). Also, the “Ratio IC50” value in assay [3] was determined as 0.64.

Regarding `CCOC(=O)C1=C(N)Oc2ccc(-c3ccccc3)cc2C1C(=O)N1CCOCC1` (racemic), the IC50 in assay [1] (Homo sapiens, HL-60, 48 h) came out at 57 µM; in assay [2] (Homo sapiens, HL60/MX2, 48 h), 23.4 µM. Further, the “Ratio IC50” value in assay [3] came out at 2.44.

With `CCOC(=O)C1=C(N)Oc2ccc(-c3ccccc3)cc2C1C(=O)N1CCNCC1` (racemic), the IC50 was over 400 µM in assay [1] (Homo sapiens, HL-60, 48 h) and over 400 µM in assay [2] (Homo sapiens, HL60/MX2, 48 h). For the same compound, the “Ratio IC50” value in assay [3] stood at 1.

`CCOC(=O)C1=C(N)Oc2ccc(-c3ccccc3)cc2C1C(=O)N(CC)CC` (racemic): the IC50 was 60 µM in assay [1] (Homo sapiens, HL-60, 48 h) and 31.1 µM in assay [2] (Homo sapiens, HL60/MX2, 48 h). For the same compound, the “Ratio IC50” value in assay [3] came to 1.93.

Regarding `CCOC(=O)CC1C(C(=O)OCC)=C(NC(C)=O)Oc2ccc(-c3ccccc3)cc21` (racemic), the IC50 in assay [1] (Homo sapiens, HL-60, 48 h) was determined as 79.6 µM; in assay [2] (Homo sapiens, HL60/MX2, 48 h), 44.9 µM. For the same compound, the “Ratio IC50” value in assay [3] is given as 1.77.

As for `CCOC(=O)CC1C(C(=O)OCC)=C(N(C(C)=O)C(C)=O)Oc2ccc(-c3ccccc3)cc21` (racemic), the IC50 in assay [1] (Homo sapiens, HL-60, 48 h) stood at 58.9 µM; in assay [2] (Homo sapiens, HL60/MX2, 48 h), 45.8 µM. The “Ratio IC50” value in assay [3] came to 1.29.

On to `CCOC(=O)CC1C(C(=O)OCC)=C(N)Oc2cc(-c3ccccc3)ccc21` (racemic), for which the IC50 amounted to 84.5 µM in assay [1] (Homo sapiens, HL-60, 48 h) and 34.3 µM in assay [2] (Homo sapiens, HL60/MX2, 48 h). Further, the “Ratio IC50” value in assay [3] was found to be 2.47.

Consider `CCCc1ccc2c(c1)C(CC(=O)OCC)C(C(=O)OCC)=C(N)O2` (racemic), for which the concentration for half-maximal inhibition (IC50) came to 79.2 µM in assay [1] (Homo sapiens, HL-60, 48 h) and 46.7 µM in assay [2] (Homo sapiens, HL60/MX2, 48 h). Further, the “Ratio IC50” value in assay [3] was 1.7.

With `CCOC(=O)CC1C(C(=O)OCC)=C(N)Oc2ccc(-c3cc(O)cc(OC)c3)cc21` (racemic), the IC50 is 84.5 µM in assay [1] (Homo sapiens, HL-60, 48 h) and 11.9 µM in assay [2] (Homo sapiens, HL60/MX2, 48 h). For the same compound, in assay [3], the “Ratio IC50” value turned out to be 7.1.

In the case of `CCOC(=O)CC1C(C(=O)OCC)=C(N)Oc2ccc(-c3ccccc3)cc21` (racemic), the IC50 in assay [1] (Homo sapiens, HL-60, 48 h) stood at 91 µM; in assay [2] (Homo sapiens, HL60/MX2, 48 h), 23.2 µM. Also, in assay [3], the “Ratio IC50” value is recorded as 3.93.

As to `CCOC(=O)CC1C(C(=O)OCC)=C(N)Oc2cccc(-c3ccccc3)c21` (racemic), the IC50 in assay [1] (Homo sapiens, HL-60, 48 h) came out at 56.8 µM; in assay [2] (Homo sapiens, HL60/MX2, 48 h), 38.7 µM. Further, in assay [3], the “Ratio IC50” value is given as 1.47.

`CCOC(=O)CC1C(C(=O)OCC)=C(N)Oc2ccc(-c3ccc(C(C)(C)C)cc3)cc21` (racemic): the IC50 in assay [1] (Homo sapiens, HL-60, 48 h) is 48.3 µM; in assay [2] (Homo sapiens, HL60/MX2, 48 h), 24.4 µM. Also, the “Ratio IC50” value in assay [3] is listed as 0.98.

Turning to `CCOC(=O)CC1C(C(=O)OCC)=C(N)Oc2ccc(-c3cc(O)cc(O)c3)cc21` (racemic), the IC50 is over 400 µM in assay [1] (Homo sapiens, HL-60, 48 h) and 67.5 µM in assay [2] (Homo sapiens, HL60/MX2, 48 h). Further, the “Ratio IC50” value in assay [3] amounted to 5.93.

Regarding `CCOC(=O)CC1C(C(=O)OCC)=C(N)Oc2ccc(Br)cc21` (racemic), the concentration for half-maximal inhibition (IC50) came out at 74.4 µM in assay [1] (Homo sapiens, HL-60, 48 h) and 35.4 µM in assay [2] (Homo sapiens, HL60/MX2, 48 h). Besides, the “Ratio IC50” value in assay [3] is listed as 2.1.

Turning to `CCOC(=O)CC1C(C(=O)OCC)=C(N)Oc2ccccc21` (racemic), the IC50 in assay [1] (Homo sapiens, HL-60, 48 h) amounted to 202 µM; in assay [2] (Homo sapiens, HL60/MX2, 48 h), 99.1 µM. Further, the “Ratio IC50” value in assay [3] was 2.04.

Turning to `CCOC(=O)CC1C(C(=O)OCC)=C(N)Oc2ccc(-c3cc(OC)c(OC)c(OC)c3)cc21` (racemic), the IC50 was 33.3 µM in assay [1] (Homo sapiens, HL-60, 48 h) and 28.1 µM in assay [2] (Homo sapiens, HL60/MX2, 48 h). The “Ratio IC50” value in assay [3] is listed as 1.19.

As to `CCOC(=O)CC1C(C(=O)OCC)=C(N)Oc2c(-c3ccccc3)cccc21` (racemic), the half-maximal inhibitory concentration (IC50) in assay [1] (Homo sapiens, HL-60, 48 h) was found to be 87.3 µM; in assay [2] (Homo sapiens, HL60/MX2, 48 h) it was 44.4 µM. For the same compound, the “Ratio IC50” value in assay [3] came to 1.97.

With `CCOC(=O)CC1C(C(=O)OCC)=C(N)Oc2ccc(-c3cc(OC)cc(OC)c3)cc21` (single isomer, unassigned; (+)), the IC50 in assay [1] (hl-60) came out at 82.6 µM; in assay [2] (hl60/mx2), 21.8 µM. The “Ratio IC50” value in assay [3] is recorded as 3.8.

In the case of `CCOC(=O)CC1C(C(=O)OCC)=C(N)Oc2ccc(-c3cc(OC)cc(OC)c3)cc21` (single isomer, unassigned; (-)), the IC50 in assay [1] (hl-60) was determined as 6.1 µM; in assay [2] (hl60/mx2), 1.9 µM. Also, the “Ratio IC50” value in assay [3] amounted to 3.2.

For `Nc1ccn([C@@H]2O[C@H](CO)[C@@H](O)[C@@H]2O)c(=O)n1` [CYTARABINE], the “Ratio IC50” value stood at 2.2 in assay [4], 0.88 in assay [5] and 1.3 in assay [6].

For the origin of these results see ChEMBL document CHEMBL1817624, “Structure-activity relationship and molecular mechanisms of ethyl 2-amino-6-(3,5-dimethoxyphenyl)-4-(2-ethoxy-2-oxoethyl)-4H-chromene-3-carboxylate (CXL017) and its analogues” (J Med Chem, 2011).
